According to paper PMC3268052 (Journal of Molecular Biology, 2011):
Where two headings read alike, the source gives them in different places.

Experiments:
PKR [1] = biological target: T1, PKR (Homo sapiens, UniProt P19525); experiment: analytical ultracentrifugation; conditions: cited from earlier work
PKR [2] = biological target: T1, PKR; format: binding
Procedure, shortened: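 PKR was purified via heparin–Sepharose then hydroxyapatite and titrated into 15 nM BODIPY-labeled heparin oligosaccharides (dp2–dp8) in AU75 buffer, pH 7.5, 20 °C; NaCl was raised to 100 or 125 mM where noted. Excitation 488 nm and emission 515 nm, 6 nm bandwidths. Each point averages three 5-s background-corrected reads, with 5 min equilibration. Kd came from a hyperbolic fit, and fold-difference is the ratio of Kd values.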

PKR [3] = biological target: T1, PKR; conditions: cited from earlier work
PKR [4] = biological target: T1, PKR; experiment: PKR autophosphorylation activation assay; format: biochemical; conditions: 100 nM PKR, P50 buffer, 0.4 mM ATP, 20 min, 32 °C
Procedure, shortened: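 Autophosphorylation of 100 nM PKR with heparin oligosaccharide activators over a concentration range. P50 buffer: 20 mM Hepes pH 7.5, 50 mM KCl, 5 mM MgCl2, 0.1 mM TCEP. Reactions contained 0.4 mM ATP plus 2 μCi [γ-32P]ATP and ran 20 min at 32 °C. Background autophosphorylation without activator and a 40-bp dsRNA (100 nM) served as references.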

PKR [5] = biological target: T1, PKR; experiment: Fluorescence anisotropy competition of bdp8 with unlabeled dp8; format: binding; conditions: competition of 500 nM bdp8 + 500 nM PKR with unlabeled ligand
Procedure, shortened: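 Unlabeled heparin oligosaccharide was titrated against 500 nM BODIPY-labeled oligosaccharide plus 500 nM PKR. Run in AU75 buffer (75 mM NaCl, 20 mM Hepes, 0.1 mM EDTA, 0.1 mM TCEP, pH 7.5) at 20 °C. Anisotropy read at excitation 488 nm and emission 515 nm, with 5 min equilibration between points. The competition curve was fitted to yield Kd, which sets the fixed β11 value.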

PKR [6] = biological target: T1, PKR; experiment: Sedimentation velocity; format: binding; conditions: for s(P2H2) / s(PH): uncorrected
[7] = biological target: the molecule itself; experiment: sedimentation velocity analytical ultracentrifugation
[8] = Model A with L22 fixed equal to L20, SV

T1 sequence (P19525 whole entry): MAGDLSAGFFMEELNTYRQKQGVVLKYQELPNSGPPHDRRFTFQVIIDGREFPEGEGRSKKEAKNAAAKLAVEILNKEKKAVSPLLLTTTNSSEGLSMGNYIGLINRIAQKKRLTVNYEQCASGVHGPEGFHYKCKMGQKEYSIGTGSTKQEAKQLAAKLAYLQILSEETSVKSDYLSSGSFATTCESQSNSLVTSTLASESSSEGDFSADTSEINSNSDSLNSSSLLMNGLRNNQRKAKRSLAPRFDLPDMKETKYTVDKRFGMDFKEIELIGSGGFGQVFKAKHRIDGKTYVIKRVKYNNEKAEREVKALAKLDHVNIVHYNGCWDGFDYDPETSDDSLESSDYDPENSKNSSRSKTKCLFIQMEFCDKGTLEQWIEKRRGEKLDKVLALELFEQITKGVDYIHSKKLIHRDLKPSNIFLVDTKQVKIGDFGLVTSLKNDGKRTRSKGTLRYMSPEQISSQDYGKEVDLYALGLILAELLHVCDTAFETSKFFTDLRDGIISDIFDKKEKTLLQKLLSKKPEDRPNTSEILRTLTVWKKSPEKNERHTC

For PKR (from UniProt P19525), the Kd (PKR [1]) is given as 500 µM.

In the case of heparin disaccharide [dp2], the “Fold weaker binding affinity than dp8” value (PKR [2]) is reported as roughly 150 fold and the Kd (PKR [2]; BODIPY-labeled oligosaccharide, 75 mM NaCl) is reported as 32.6 ± 7.4 µM.

In the case of heparin hexasaccharide [dp6], the “Activation of PKR, relative activity in earlier studies” value (PKR [3]) is listed as “considerably less active than dp8” and the “Activation of PKR autophosphorylation” value (PKR [4]) is listed as “stimulated”.

In the case of heparin octasaccharide [dp8], the “Activation of PKR autophosphorylation” value (PKR [4]) is reported as “stimulated”, the Kd (PKR [5]) is reported as 0.262 ± 0.021 µM and the Kd (PKR [2]; 15 nM labeled heparin oligosaccharide, 75 mM NaCl, 20 °C, hyperbolic fit) is reported as 0.224 µM. For the same molecule, the Kd (PKR [2]; 100 mM NaCl) was 2.61 ± 0.05 µM, the Kd (PKR [2]; 125 mM NaCl) was 19 ± 1.9 µM and the “Enhancement of PKR dimerization affinity” value (PKR [6]) was “about 4 fold”. For the same molecule, the “g(s*) peak maximum” value (PKR [6]; 60 μM dp8, 2 μM PKR) was ~ 4.0 S, the “g(s*) peak maximum” value (PKR [6]; 60 μM dp8, 16 μM PKR) was “about 4.4 S” and the “s(P2H2)” value (PKR [6]; [8]) was 6.21 Svedbergs. For the same molecule, the “s(PH)” value (PKR [6]; [8]) was 4.14 Svedbergs, the “s(P2H2)” value (PKR [6]; Model A, SV) was 5.98 Svedbergs and the “s(PH)” value (PKR [6]; Model A, SV) was 3.98 Svedbergs. For the same molecule, the “Frictional ratio f/f0 of PKR upon binding of dp8” value (PKR [6]; decrease from 1.56 for free PKR monomer) was 1.47.

B1: PKR (protein)
chain: AGDLSAGFFMEELNTYRQKQGVVLKYQELPNSGPPHDRRFTFQVIIDGREFPEGEGRSKKEAKNAAAKLAVEILNKEKKAVSPLLLTTTNSSEGLSMGNYIGLINRIAQKKRLTVNYEQCASGVHGPEGFHYKCKMGQKEYSIGTGSTKQEAKQLAAKLAYLQILSEETSVKSDYLSSGSFATTCESQSNSLVTSTLASESSSEGDFSADTSEINSNSDSLNSSSLLMNGLRNNQRKAKRSLAPRFDLPDMKETKYTVDKRFGMDFKEIELIGSGGFGQVFKAKHRIDGKTYVIKRVKYNNEKAEREVKALAKLDHVNIVHYNGCWDGFDYDPETSDDSLESSDYDPENSKNSSRSKTKCLFIQMEFCDKGTLEQWIEKRRGEKLDKVLALELFEQITKGVDYIHSKKLIHRDLKPSNIFLVDTKQVKIGDFGLVTSLKNDGKRTRSKGTLRYMSPEQISSQDYGKEVDLYALGLILAELLHVCDTAFETSKFFTDLRDGIISDIFDKKEKTLLQKLLSKKPEDRPNTSEILRTLTVWKKSPEKNERHTC
With B1 the Kd [7] was 404 µM.
